Source: PubChem
ERb SRC1 inh = ER-beta (human) coactivator binding inhibition; TR-FRET ER-beta LBD / SRC1-Cy5 peptide binding; receptor agonist-loaded with 1 µM estradiol; inhibition, % at 25.6 µM; 86,000 compounds, 1.3% hits; AID 633; Q92731;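 active = compounds whose percent inhibition of the receptor-coactivator binding signal exceeds about 50% in the single-dose screen, limit read from the data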;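 also: 0% = receptor plus peptide wells without compound and 100% = peptide-only wells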
Target sequence (Q92731 whole entry, looked up, the tested form may be a part): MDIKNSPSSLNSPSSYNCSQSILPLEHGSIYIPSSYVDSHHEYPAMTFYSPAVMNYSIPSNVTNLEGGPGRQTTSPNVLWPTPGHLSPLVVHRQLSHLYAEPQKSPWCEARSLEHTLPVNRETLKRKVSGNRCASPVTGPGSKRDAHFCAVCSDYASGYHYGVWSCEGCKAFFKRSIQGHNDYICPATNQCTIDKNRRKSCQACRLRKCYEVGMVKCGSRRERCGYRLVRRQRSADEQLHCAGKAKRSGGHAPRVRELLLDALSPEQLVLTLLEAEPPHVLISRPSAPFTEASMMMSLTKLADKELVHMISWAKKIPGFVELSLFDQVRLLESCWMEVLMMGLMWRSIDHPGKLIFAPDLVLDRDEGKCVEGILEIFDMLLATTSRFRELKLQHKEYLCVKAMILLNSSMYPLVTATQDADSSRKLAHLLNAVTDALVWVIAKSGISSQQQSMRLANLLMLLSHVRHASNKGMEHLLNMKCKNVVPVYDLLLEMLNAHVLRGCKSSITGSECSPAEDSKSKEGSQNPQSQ
ERa coact inh = ER-alpha (human) coactivator binding inhibition | TR-FRET ER-alpha LBD / SRC-1 peptide, estradiol-bound | inhibition, % at 25.6 µM | 86,000 compounds, 1.7% hits; in the data active = inhibition above about 50%;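 also: 0% = receptor plus peptide control and 100% = peptide only without receptor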
Lung fibro prol = blocks proliferation of human lung fibroblasts; LL 47 human lung fibroblast viability, ATP luminescence; hits give low values; viability, % at 10 µM; 85,000 compounds, 1.1% hits; AID 719;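 active = viability at or below 50% in the single dose screen; inactive = viability above 50%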;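 also: compound exposure lasted 72 h before the ATP readout; 100% = median luminescence of untreated cell-only wells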
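Assay system: human lung fibroblast line LL 47, low passage. Input: 1,150 fibroblasts seeded per well. Times: overnight cell rest, 72 h compound treatment at 37 °C. Evaluation: % viability of median cell-only signal. Technique: luminescent ATP detection, CellTiter-Glo. Control set: cell-only wells, no compound.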
HUVEC prolif 384 = human endothelial cell proliferation inhibition | HUVEC proliferation, CellTiter-Glo luminescence, 72 h; hits give low values | viability, % at 10 µM (by protocol) | 86,000 compounds, 1.1% hits | AID 648;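 active = viability at or below 30%; inactive = viability above 30%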;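 also: 100% = median luminescence of DMSO-only cell control wells on each plate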
ERa SRC1 pot = enhances coactivator binding to human estrogen receptor alpha. 86,000 compounds, 1.3% hits. TR-FRET ERalpha-LBD/SRC-Cy5 coactivator binding, 2 h; 100 = basal binding, no effect. coactivator binding (% of control), % at 25.6 µM. AID 639. P03372; in the data active = activity above about 200%;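 also: binding measured in presence of low estradiol as agonist stimulus; 0% = peptide alone without receptor and 100% = receptor with peptide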
H69AR growth 86K = blocks growth of human H69AR lung tumor cells; H69AR lung tumor viability, ATP luminescence, 72 h; hits give low values; 85,000 compounds, 6% hits; viability, % at 10 µM;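 active = viability at or below 40%; inactive = viability above 40%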;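 also: multidrug resistant small cell line overexpressing MRP-1 efflux transporter; 100% = mean luminescence of untreated control wells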
Starred values were filed as active, the others as inactive; [ ] = dose if it differs, or a comment. Hits are enriched below; roughly 9.2% of the tested compounds scored in any of these assays.

Results for CCN=C1SC(CC(=O)NC(C)C)C(=O)N1CC (configuration not stated) ?
ERb SRC1 inh: -26; ERa coact inh: 3; Lung fibro prol: 108; HUVEC prolif 384: 102; ERa SRC1 pot: 853*[fluorescence artefact?]; H69AR growth 86K: 90

What do the screens show for `COc1cc(C(=O)Nc2nc(OC)c(-c3ccccc3)c(OC)n2)cc(OC)c1OC`?
ERb SRC1 inh: 21; ERa coact inh: 14; Lung fibro prol: 85; HUVEC prolif 384: 64; ERa SRC1 pot: 88; H69AR growth 86K: 32*

How did O=c1[nH]c2ccc(Cl)cc2c(-c2ccccc2)c1N1CCN(c2ccccn2)CC1 do in these assays?
ERb SRC1 inh: 30; ERa coact inh: 13; Lung fibro prol: 95; HUVEC prolif 384: 88; ERa SRC1 pot: 260*[fluorescence artefact?]; H69AR growth 86K: 66

Results for COC(=O)c1cc(Br)ccc1OC(=O)c1cccnc1 ?
ERb SRC1 inh: 0; ERa coact inh: -4; Lung fibro prol: 106; HUVEC prolif 384: 90; ERa SRC1 pot: 90; H69AR growth 86K: 95

What do the screens show for `Cc1ccc(-c2c3c(nc4sc(C(N)=O)c(N)c24)CCC3)cc1`?
ERb SRC1 inh: -11; ERa coact inh: 5; Lung fibro prol: 81; HUVEC prolif 384: 84; ERa SRC1 pot: 75; H69AR growth 86K: 61

What do the screens show for `c1ccc(-n2ncc3c(N4CCN(c5ccccn5)CC4)nc(N4CCOCC4)nc32)cc1`?
ERb SRC1 inh: 7; ERa coact inh: 19; Lung fibro prol: 95; HUVEC prolif 384: 54; ERa SRC1 pot: 220*[fluorescence artefact?]; H69AR growth 86K: 28*

Results for Cc1nc(Oc2ccc(Cl)cc2)c2oc3ccccc3c2n1 ?
ERb SRC1 inh: -7; ERa coact inh: -2; Lung fibro prol: 101; HUVEC prolif 384: 101; ERa SRC1 pot: 126; H69AR growth 86K: 81

How did O=C(Nc1nnc(C2CCCCC2)s1)c1ccc(Br)s1 do in these assays?
ERb SRC1 inh: 52*[fluorescence artefact?]; ERa coact inh: 11; Lung fibro prol: 99; HUVEC prolif 384: 93; ERa SRC1 pot: 367*[fluorescence artefact?]; H69AR growth 86K: 68

Results for CCCCCOC(=O)C1=C(C)N(C)C(=O)NC1c1cc(Br)c(O)c(OC)c1 (configuration not stated) ?
ERb SRC1 inh: -5; ERa coact inh: 3; Lung fibro prol: 91; HUVEC prolif 384: 109; ERa SRC1 pot: 102; H69AR growth 86K: 112

Results for Cc1ccc2cc(CN(CC3CCCO3)S(=O)(=O)c3ccccc3)c3nnnn3c2c1 (configuration not stated) ?
ERb SRC1 inh: 19; ERa coact inh: 20; Lung fibro prol: 94; HUVEC prolif 384: 96; ERa SRC1 pot: 84; H69AR growth 86K: 12*

What do the screens show for `N#C/C(C(=O)Oc1ccccc1)=C1/Nc2ccccc2-c2ccccc21`?
ERb SRC1 inh: 11; ERa coact inh: 2; Lung fibro prol: 81; HUVEC prolif 384: 57; ERa SRC1 pot: 188; H69AR growth 86K: 66

How did Cc1ccc(C(=O)Nc2ncc(Cc3ccc(F)cc3)s2)o1 do in these assays?
ERb SRC1 inh: -1; ERa coact inh: 3; Lung fibro prol: 92; HUVEC prolif 384: 30*; ERa SRC1 pot: 102; H69AR growth 86K: 89

How did CCSc1nnc(NC(=O)c2cnccn2)s1 do in these assays?
ERb SRC1 inh: 15; ERa coact inh: 11; HUVEC prolif 384: 97; ERa SRC1 pot: 87; H69AR growth 86K: 49

How did CCOC(=O)C1=C(C)NC(=O)NC1c1ccc(OC(=O)c2ccco2)cc1 (configuration not stated) do in these assays?
ERb SRC1 inh: -3; ERa coact inh: -4; Lung fibro prol: 98; HUVEC prolif 384: 97; ERa SRC1 pot: 108; H69AR growth 86K: 104

What do the screens show for `O=S(=O)(NCC(O)COCc1ccco1)c1cccs1` (configuration not stated)?
ERb SRC1 inh: 50*; ERa coact inh: 53*[fluorescence artefact?]; Lung fibro prol: 91; HUVEC prolif 384: 90; ERa SRC1 pot: 90; H69AR growth 86K: 101
